Results on 17 compounds are retold here after ChEMBL document CHEMBL4177756, “Small Molecule Neuropilin-1 Antagonists Combine Antiangiogenic and Antitumor Activity with Immune Modulation through Reduction of Transforming Growth Factor Beta (TGFβ) Production in Regulatory T-Cells” (J Med Chem, 2018).

One data set addresses Neuropilin-1 (Homo sapiens, UniProt O14786). Kind of data set: Binding affinity to N-terminal His6-tagged recombinant human NRP1-b1 domain expressed in Escherichia coli Rosetta Gami 2 (DE3) pLysS cells by SPR method. The method, boiled down:
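Human NRP1-b1 (residues 273–427, His6-tagged) was amine-coupled to a CM5 chip at high and low density; an unmodified spot served as reference. Runs were at 25 °C in PBS with 0.05% P20 and 3% DMSO. Compound was tested as 2-fold dilutions from 16 µM to 31 nM with 60 s injections. KD was taken from steady-state responses, DMSO-corrected; mean ± SD of the two surfaces.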
On the technique in general: Surface plasmon resonance follows binding to a sensor surface in real time, without labels.

In data set [1] the test system is Mus musculus. Kind of data set: AUC (infinity) in BALB/c mouse at 2 mg/kg, iv administered as bolus dose by LC-MS method. Also noted: dose 2 mg/kg, route intravenous, time infinity. The note with it: in vivo. In kind it is ADME, organism-based. Put shortly: (§1)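 Female BALB/c mice, 6–8 weeks old, received 2 mg/kg as a tail-vein bolus formulated in 7.5% DMSO. Blood was taken by cardiac puncture at 5, 15, 30, 60, 180 and 240 min. Plasma was separated by centrifugation, snap-frozen and assayed by LC-MS/MS with electrospray ionization.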

Data set [2] deals with Mus musculus. The data set is described as follows: Cmax in BALB/c mouse at 2 mg/kg, iv administered as bolus dose by LC-MS method. Details: dose 2 mg/kg, route intravenous. The note with it: in vivo. It counts as ADME, organism-based. The method, boiled down:
as §1

The subject of data set [3] is Mus musculus. Kind of data set: Half life in BALB/c mouse at 2 mg/kg, iv administered as bolus dose by LC-MS method. In kind it is ADME, organism-based. The note with it: in vivo. Put shortly:
as §1

Data set [4] relates to Mus musculus. Kind of data set: Volume of distribution in BALB/c mouse at 2 mg/kg, iv administered as bolus dose by LC-MS method. In kind it is ADME, organism-based. The note with it: in vivo. Put shortly:
as §1

Data set [5] deals with Mus musculus. The data set is described as follows: Tmax in BALB/c mouse at 2 mg/kg, iv administered as bolus dose by LC-MS method. In kind it is ADME, organism-based. The settings on record: in vivo. The method, boiled down: as §1

Chain of Neuropilin-1 (O14786 whole entry, the tested form may be a part): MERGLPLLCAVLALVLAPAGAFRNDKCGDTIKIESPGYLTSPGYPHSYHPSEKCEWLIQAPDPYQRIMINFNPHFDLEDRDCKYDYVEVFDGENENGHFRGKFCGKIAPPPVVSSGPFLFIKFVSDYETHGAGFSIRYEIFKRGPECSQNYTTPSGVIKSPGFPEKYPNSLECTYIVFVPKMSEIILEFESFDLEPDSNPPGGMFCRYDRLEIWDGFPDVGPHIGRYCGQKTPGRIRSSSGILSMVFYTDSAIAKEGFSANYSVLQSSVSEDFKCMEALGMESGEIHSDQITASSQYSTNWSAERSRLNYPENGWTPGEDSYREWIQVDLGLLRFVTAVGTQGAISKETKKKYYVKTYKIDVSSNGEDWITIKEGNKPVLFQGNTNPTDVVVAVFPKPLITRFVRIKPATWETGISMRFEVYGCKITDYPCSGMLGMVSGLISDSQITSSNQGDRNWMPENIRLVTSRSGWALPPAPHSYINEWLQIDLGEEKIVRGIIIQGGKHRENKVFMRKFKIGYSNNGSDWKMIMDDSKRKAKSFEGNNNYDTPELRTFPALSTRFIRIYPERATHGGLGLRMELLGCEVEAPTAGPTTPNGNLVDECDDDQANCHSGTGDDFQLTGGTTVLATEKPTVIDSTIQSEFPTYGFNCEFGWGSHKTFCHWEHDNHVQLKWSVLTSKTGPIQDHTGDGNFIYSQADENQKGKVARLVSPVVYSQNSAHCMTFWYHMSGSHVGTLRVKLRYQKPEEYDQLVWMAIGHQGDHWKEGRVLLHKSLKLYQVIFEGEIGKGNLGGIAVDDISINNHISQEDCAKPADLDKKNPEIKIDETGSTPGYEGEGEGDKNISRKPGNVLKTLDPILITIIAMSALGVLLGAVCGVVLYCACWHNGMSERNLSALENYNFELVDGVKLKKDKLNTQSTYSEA

The Kd is a measure of binding affinity in units of concentration. Consider `CNC(=O)C1CCN(Cc2ccccc2-c2cc3c(c(S(=O)(=O)Nc4ccsc4C(=O)N[C@@H](CCCNC(=N)N)C(=O)O)c2)OCC3)CC1`, for which, on Neuropilin-1, the Kd stood at 3020 nM.

For the compound `N=C(N)NCCC[C@H](NC(=O)c1sccc1NS(=O)(=O)c1cc(-c2cccc(CN)c2)cc2c1OCC2)C(=O)O`, the Kd on Neuropilin-1 turned out to be 2440 nM.

For the compound `N=C(N)NCCC[C@H](NC(=O)c1sccc1NS(=O)(=O)c1cc(-c2ccccc2CN2CCC(C(N)=O)CC2)cc2c1OCC2)C(=O)O`, the Kd on Neuropilin-1 was 2050 nM.

As for `N=C(N)NCCC[C@H](NC(=O)c1sccc1NS(=O)(=O)c1cc(-c2cccc(CN3CCC(N4CCOCC4)CC3)c2)cc2c1OCC2)C(=O)O`, the Kd at Neuropilin-1 stood at 1380 nM.

In the case of `N=C(N)NCCC[C@H](NC(=O)c1sccc1NS(=O)(=O)c1cc(-c2ccccc2CN2CCCCC2)cc2c1OCC2)C(=O)O`, on Neuropilin-1, the Kd is 2280 nM.

As to `N=C(N)NCCC[C@H](NC(=O)c1sccc1NS(=O)(=O)c1cc(-c2ccccc2)cc2c1OCC2)C(=O)O`, the Kd on Neuropilin-1 worked out at 14400 nM.

As to `N#CCC1CCN(Cc2cccc(-c3cc4c(c(S(=O)(=O)Nc5ccsc5C(=O)N[C@@H](CCCNC(=N)N)C(=O)O)c3)OCC4)c2)CC1`, the Kd on Neuropilin-1 is 1410 nM.

On to `N=C(N)NCCC[C@H](NC(=O)c1sccc1NS(=O)(=O)c1cc(-c2ccccc2CN2CCC(N3CCOCC3)CC2)cc2c1OCC2)C(=O)O`, for which the Kd at Neuropilin-1 is 1500 nM.

Take `N#CCC1CCN(Cc2ccccc2-c2cc3c(c(S(=O)(=O)Nc4ccsc4C(=O)N[C@@H](CCCNC(=N)N)C(=O)O)c2)OCC3)CC1`: at Neuropilin-1, the Kd came out at 1860 nM.

In general, AUC refers to the area under the concentration-time curve, a measure of exposure. Read a high AUC as high exposure. As a reminder, the Cmax is the highest concentration seen after dosing. What is called Vd is a proportionality between amount in the body and measured concentration, not a real space. Read a low Vd as little distribution into tissue. By Tmax is commonly meant the time from dosing to the highest level. `CN(C)Cc1cccc(-c2cc3c(c(S(=O)(=O)Nc4ccsc4C(=O)N[C@@H](CCCNC(=N)N)C(=O)O)c2)OCC3)c1` registered an AUC in the data set on Mus musculus [1] of 564.44 ng·h/mL. Besides, at Neuropilin-1, the Kd came to 4520 nM. This compound also registered a Cmax in the data set with Mus musculus [2] of 1959.8 ng/mL. Moreover, the t1/2 in the data set with Mus musculus [3] was 40.8 min. The same compound yielded a Vd with Mus musculus [4] of 1.05261 L/kg. Moreover, the Tmax in the data set with Mus musculus [5] stood at 4.8 min.

Take `N=C(N)NCCC[C@H](NC(=O)c1sccc1NS(=O)(=O)c1cc(-c2cccc(CN3CCOCC3)c2)cc2c1OCC2)C(=O)O`: the Kd at Neuropilin-1 turned out to be 3760 nM.

`N=C(N)NCCC[C@H](NC(=O)c1sccc1NS(=O)(=O)c1cc(-c2cccc3c2CNC3)cc2c1OCC2)C(=O)O`: the Kd on Neuropilin-1 is 2470 nM.

As for `N=C(N)NCCC[C@H](NC(=O)c1sccc1NS(=O)(=O)c1cc(-c2ccccc2CN)cc2c1OCC2)C(=O)O`, the Kd at Neuropilin-1 was determined as 1870 nM.

As for `N=C(N)NCCC[C@H](NC(=O)c1sccc1NS(=O)(=O)c1cc(-c2ccc3c(c2)CNC3)cc2c1OCC2)C(=O)O`, the Kd on Neuropilin-1 was determined as 2170 nM.

`CNC(=O)C1CCN(Cc2cccc(-c3cc4c(c(S(=O)(=O)Nc5ccsc5C(=O)N[C@@H](CCCNC(=N)N)C(=O)O)c3)OCC4)c2)CC1`: the dissociation constant (Kd) at Neuropilin-1 is 1330 nM.

With `N=C(N)NCCC[C@H](NC(=O)c1sccc1NS(=O)(=O)c1cc(-c2cccc(CN3CCCCC3)c2)cc2c1OCC2)C(=O)O`, at Neuropilin-1, the Kd was 1170 nM.

As to `N=C(N)NCCC[C@H](NC(=O)c1sccc1NS(=O)(=O)c1cc(-c2cccc(CN3CCC(C(N)=O)CC3)c2)cc2c1OCC2)C(=O)O`, the equilibrium dissociation constant (Kd) at Neuropilin-1 turned out to be 1560 nM.
